The results in this text go back to ChEMBL document CHEMBL4732031, “Novel fluorinated ring-fused chlorins as promising PDT agents against melanoma and esophagus cancer” (RSC Med Chem, 2021).

A word on the pIC50: it is −log10 of the IC50, conventionally taken in molar units.

Structures are written as SMILES. pIC50: −log10 of the molar value.

Data set [1] relates to A-375. Put plainly: Photocytotoxicity against human A375 cells assessed as cell viability after 24 hrs in presence of light irradiation by MTT assay. The data set is classed as functional, cell-based. The settings on record: A-375, light or radiation study. The method in brief: (§1)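 A375 (DMEM) or OE19 (RPMI 1640) cells were plated overnight and given sensitizer at 1 nM–10 μM, diluted from a 1 mg/mL DMSO stock, with a 1% DMSO vehicle control. After 24 h dark incubation at 37 °C, cells were PBS-washed and refed.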

Data set [2] has as its system OE19. Put plainly: Photocytotoxicity against human OE19 cells assessed as cell viability after 24 hrs in presence of light irradiation by MTT assay. The data set is classed as functional, cell-based. To be noted: OE19, light or radiation study. The procedure, abridged:
as §1
On the technique in general: Formazan colour is commonly taken as a measure of viable cells.

In data set [3] the test system is A-375. The data set is described as follows: Cytotoxicity against human A375 cells assessed as cell viability measured after 24 hrs by MTT assay. The settings on record: A-375, 24 h. The data set is classed as cell-based. The procedure, abridged: (§2)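 Dark control run in A375 (DMEM) or OE19 (RPMI 1640) cells, plated overnight. Sensitizers were diluted from a 1 mg/mL DMSO stock and given at 1 nM–10 μM, with a 1% DMSO vehicle control. Cells were incubated 24 h at 37 °C in the dark, PBS-washed, refed and not irradiated. Read-out was MTT (0.5 mg/mL, 4 h) with formazan dissolved in HCl/isopropanol, as % of vehicle; IC50 taken from dose–response curves.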

Data set [4] has as its system OE19. Put plainly: Cytotoxicity against human OE19 cells assessed as cell viability measured after 24 hrs by MTT assay. The data set is classed as cell-based. The settings on record: OE19, 24 h. The procedure, abridged: as §2
The nature of data set [5]: Drug uptake in human A375 cells at 500 nM incubated for 24 hrs by fluorescence emission spectroscopic analysis. In kind it is ADME, cell-based. To be noted: a-375, 24 h, 0.5 µM. The method in brief: (§3)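 Cells (5 × 10^5) were exposed to 500 nM sensitizer for 24 h in the dark, then PBS-washed, disrupted in DMSO, scraped and centrifuged. Supernatant fluorescence was read with excitation at 405 and 420 nm. Intracellular concentration was calculated from a calibration curve of each sensitizer in DMSO; mean ± SE.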

Data set [6] in a line: Drug uptake in human OE19 cells at 500 nM incubated for 24 hrs by fluorescence emission spectroscopic analysis. The data set is classed as ADME, cell-based. To be noted: oe19, 24 h, 0.5 µM. The procedure, abridged: as §3

As for `COC(=O)c1nn2c(c1C(=O)OC)CC1c3nc(c(-c4c(F)c(F)c(NCCOCCO)c(F)c4F)c4ccc([nH]4)c(-c4c(F)c(F)c(NCCOCCO)c(F)c4F)c4nc(c(-c5c(F)c(F)c(NCCOCCO)c(F)c5F)c5ccc([nH]5)c3-c3c(F)c(F)c(NCCOCCO)c(F)c3F)C=C4)C1C2` (stereo not given), the pIC50 was 6.04 in the data set on A-375 [1], 6.98 with OE19 [2], less than 5.00 with A-375 [3] and less than 5.00 with OE19 [4]. This compound also gave a Drug uptake in data set [5] of 148 nM.
As for `COC(=O)c1nn2c(c1C(=O)OC)CC1c3nc(c(-c4c(F)c(F)c(F)c(F)c4F)c4ccc([nH]4)c(-c4c(F)c(F)c(F)c(F)c4F)c4nc(c(-c5c(F)c(F)c(F)c(F)c5F)c5ccc([nH]5)c3-c3c(F)c(F)c(F)c(F)c3F)C=C4)C1C2` (stereo not given), the pIC50 was 5.18 with A-375 [1], 5.25 in the data set with OE19 [2], less than 5.00 with A-375 [3] and less than 5.00 in the data set with OE19 [4].
In the case of `OCCOCCNc1c(F)c(F)c(-c2c3nc(c(-c4c(F)c(F)c(NCCOCCO)c(F)c4F)c4ccc([nH]4)c(-c4c(F)c(F)c(NCCOCCO)c(F)c4F)c4nc(c(-c5c(F)c(F)c(NCCOCCO)c(F)c5F)c5ccc2[nH]5)C2Cc5c(CO)c(CO)nn5CC42)C=C3)c(F)c1F` (stereo not given), the pIC50 is 7.89 in the data set with A-375 [1], 7.57 in the data set with OE19 [2], less than 5.00 in the data set on A-375 [3] and less than 5.00 in the data set with OE19 [4]. Further, the Drug uptake in data set [5] came to 254 nM; in data set [6], 202 nM.
For `OCc1nn2c(c1CO)CC1c3nc(c(-c4c(F)c(F)cc(F)c4F)c4ccc([nH]4)c(-c4c(F)c(F)cc(F)c4F)c4nc(c(-c5c(F)c(F)cc(F)c5F)c5ccc([nH]5)c3-c3c(F)c(F)cc(F)c3F)C=C4)C1C2` (stereo not given), the pIC50 in the data set with A-375 [1] is 7.14; in the data set with OE19 [2] it was 7.25; in the data set on A-375 [3], less than 5.00; with OE19 [4] it was less than 5.00. This compound also came in with a Drug uptake in data set [5] of 128 nM.
